High-throughput results as filed in PubChem.
In the library only some 4.7% were active in any assay of this set; here they are far more common.
ADAM17 inh – ADAM17 inhibition, QFRET primary screen; P78536; recombinant ADAM17, EDANS/DABCYL FRET peptide cleavage; inhibition, % at 6.95 µM; 0.83% of 370,000 active; AID 720648;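 active = inhibition above the mean of compounds lying between control limits plus 3 SD, set per campaign, cut at about 8.5% in these data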;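 also: 0% = DMSO-only wells as the low control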
Target sequence (P78536 215-824 limits assumed): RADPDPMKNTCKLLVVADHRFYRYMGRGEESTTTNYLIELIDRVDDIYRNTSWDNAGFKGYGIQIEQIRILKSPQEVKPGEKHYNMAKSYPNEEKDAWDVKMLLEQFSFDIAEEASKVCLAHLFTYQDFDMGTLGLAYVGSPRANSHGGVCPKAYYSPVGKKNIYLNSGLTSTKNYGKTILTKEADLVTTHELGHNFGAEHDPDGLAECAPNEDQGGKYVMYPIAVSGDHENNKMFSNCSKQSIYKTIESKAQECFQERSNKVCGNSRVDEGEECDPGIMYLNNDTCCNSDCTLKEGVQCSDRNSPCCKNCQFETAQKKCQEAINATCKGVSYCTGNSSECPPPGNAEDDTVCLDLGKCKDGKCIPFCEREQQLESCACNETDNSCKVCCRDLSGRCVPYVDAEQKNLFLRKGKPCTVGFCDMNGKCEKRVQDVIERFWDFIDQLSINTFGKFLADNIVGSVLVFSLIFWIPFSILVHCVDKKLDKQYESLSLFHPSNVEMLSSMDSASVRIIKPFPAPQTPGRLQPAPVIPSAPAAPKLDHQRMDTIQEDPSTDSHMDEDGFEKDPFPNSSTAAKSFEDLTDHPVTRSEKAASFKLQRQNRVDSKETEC
NR3A LBD binder – modulators (binders) of human NR3A ligand-binding domain; NR3A LBD differential scanning fluorimetry, Tm shift; 0% = protein alone, 100% = glycine-bound protein; Tm shift relative to glycine control, % at 25 µM; 2.5% of 340,000 active; AID 1259313;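 active = melting temperature shift of at least 10% of the positive control shift, at one fixed dose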
ADAM10 inh – ADAM10 inhibition, QFRET primary screen; inhibition, % at 7 µM; O14672; recombinant ADAM10, EDANS/DABCYL FRET peptide cleavage, 3 h; 0.62% of 370,000 active;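 active = inhibition above a per-campaign cutoff equal to the mean of compounds falling between control-based bounds plus 3 SD, cut at about 20% in these data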;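 also: 0% = DMSO wells while the 100% control is not disclosed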
SKN-1 block – C. elegans SKN-1 inhibition; C. elegans VP596 Pgst-4::GFP/RFP ratio, acrylamide-induced, 24 h; inhibition, % at 21.8 µM; 0.49% of 360,000 active;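 active = interference check ratio from 0.5 to 1.5 plus GFP to RFP signal ratio inhibition reaching or exceeding a fixed threshold, cut at about 30% in these data, passing the limit was not always enough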
MT1-MMP act inh – blocks activation of human MT1-MMP | P50281 | GFP/RFP ratio change, % at 20 µM | HT1080 RFP-PRO-GFP cells, GFP/RFP ratio fluorescence, overnight; percent of plate control window, DMSO zero | 0.061% of 360,000 active;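 active = GFP/RFP ratio change of at least 30% with cell ATP level not reduced by more than half and red fluorescence within 50% of control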
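Assay system: RFP-PRO-GFP reporter HT1080 cells; read-out basis: GFP/RFP fluorescence ratio; benchmarks: DMSO wells and RFP-L50D-GFP cells; doses: 20 µM single dose, 1% DMSO; schedule: overnight cell settling, then overnight compound exposure, 37 °C, 5% CO2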
MPTP inh – blocks calcium-induced mitochondrial swelling; isolated mouse mitochondria, Ca2+ swelling absorbance, 30 min; inhibition, % at 10 µM; 1.4% of 360,000 active; AID 602449;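 active = inhibition of 50% or more, scaled per plate between neutral and stimulator controls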;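 also: 0% = DMSO wells given calcium and 100% = 1 mM EGTA wells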
Active calls of the source: *; x = no result given.

SMILES | ADAM17 inh | NR3A LBD binder | ADAM10 inh | SKN-1 block | MT1-MMP act inh | MPTP inh
O=[N+]([O-])c1cnccc1Nc1ccccc1 | -9 | 1 | -6 | 21 | -8 | 0
COc1cc(C(=O)N(Cc2ccccc2)c2cccc(C)c2)ccc1OC(F)F | 5 | 14* | 12 | 11 | -6 | 0
O=[N+]([O-])c1ccc(CSc2nc3ccccc3o2)cc1 | 1 | 3 | -2 | 69* | 4 | 1
Cc1ccc2nc(N(CCCN(C)C)C(=O)CN3C(=O)c4ccccc4C3=O)sc2c1 | -2 | -1 | 2 | -12 | -3 | 0
COc1ccc(Cl)cc1NC(=O)CN(C)CC(=O)N1CC(=O)Nc2ccccc21 | -4 | -1 | -8 | 5 | -1 | -1
O=[N+]([O-])c1ccccc1N=Nc1ccc(O)cc1O | -3 | -3 | 1 | 30 | 12 | 36
Cc1cccc(/C=N/NC(=O)Cc2ccc(Cl)cc2)c1O | 0 | 2 | 8 | 17 | -5 | 16
COc1cc(NC(=O)CSc2nnnn2Cc2ccccc2)cc(OC)c1 | 0 | 1 | 5 | 6 | 1 | 0
Cc1c(C)n(CCc2ccccc2)c2ncnc(NCCO)c12 | 0 | -2 | 1 | 15 | 0 | 0
COc1ccc(S(=O)(=O)N2CCCN(C)CC2)cc1 | 1 | -5 | 1 | 10 | -4 | -2
CC(=O)Nc1ccc(NC(=O)C(C)OC(=O)c2ccc(S(=O)(=O)N3CCCCC3)cc2)cc1 (stereo not drawn) | -1 | -5 | 3 | -11 | -6 | 0
CCCc1cc(C(N)=S)ccn1 | 0 | 12* | 4 | 0 | -3 | 2
O=C(C(=O)c1ccc(O)cc1)c1ccccc1 | 3 | 7 | 3 | -6 | -1 | 1
CC(=O)N1C=CN(C(C)=O)C(c2cn(C)c3ccccc23)C1c1cn(C)c2ccccc12 (stereo not drawn) | -1 | 14* | 3 | -15 | -3 | -2
O=S(=O)(c1cccc(C(F)(F)F)c1)N1CCC(O)(c2cccnc2)CC1 | 0 | 1 | 7 | -19 | 8 | 0
CCOC(=O)c1c(N)sc(C(=O)Nc2ccccc2F)c1C | -3 | -15 | -9 | 11 | 1 | 0
O=C(COc1ccccc1)Nc1ccc2c(c1)Cc1cc(NC(=O)COc3ccccc3)ccc1-2 | 2 | 23* | 7 | 5 | -1 | 0
COc1ccc2nc(Nc3nc4cc5c(cc4s3)OCO5)sc2c1 | -49 | 14* | -179 | 16 | 6 | 2
O=C(CSc1nccc(-c2cccs2)n1)Nc1ccc(Cl)cc1 | -1 | 26* | 7 | -9 | 2 | 10
O=C(O)COc1ccccc1/C=N/NC(=O)/C(=C\c1ccc2c(c1)OCO2)NC(=O)c1ccccc1 | -6 | 191* | -22 | 3 | 0 | -1
O=C(NC(=S)Nc1cccc2ncccc12)c1cccs1 | -4 | -14 | -2 | -3 | -4 | 1
CCc1nonc1NC(=O)c1oc2ccc(F)cc2c1C | -1 | -2 | -2 | 30 | 1 | -1
Cc1cc(C)cc(N(CC(=O)NC2CCC(C)CC2)S(=O)(=O)c2ccc(Br)s2)c1 (stereo not drawn) | 2 | x | 2 | x | x | x
CC(=O)c1cccc(Nc2nc(-c3ccccc3)nc3ccccc23)c1 | -6 | 23* | -3 | -6 | 3 | 15
CN(C)S(=O)(=O)c1ccc(NC(=O)c2cc3ccccc3o2)cc1 | -1 | 31* | -2 | 6 | 2 | 0
SMILES | ADAM17 inh | NR3A LBD binder | ADAM10 inh | SKN-1 block | MT1-MMP act inh | MPTP inh
Cc1ccc(NC(=O)c2sc3ncn(CC(=O)N4CCN(c5ccccn5)CC4)c(=O)c3c2C)cc1Cl | -3 | 14* | -3 | 4 | 7 | -1
O=C(Nc1cc(-c2ccccc2)[nH]n1)c1ccccc1F | -1 | 24* | 2 | 18 | 0 | 1
Cc1ccc(-c2nc3c(Cl)cc(Cl)cc3c(=O)n2O)cc1 | -8 | 2 | -3 | -2 | -3 | 6
Nc1cccc(N2C(=O)c3cccc4c(N)ccc(c34)C2=O)c1 | 2 | 10* | -8 | -22 | -70 | -1
Clc1ccc(-c2nnc(-c3ccccc3)o2)cn1 | -2 | -1 | 5 | 42* | -2 | 1
Cc1cccc(NC(=O)c2cc3c([nH]c4ccccc43)c(C)n2)c1C | -8 | 14* | -25 | 1 | 5 | 4
Cc1ccc(NC(=O)COC(=O)Cc2c[nH]c3ccccc23)cc1F | 5 | 14* | 1 | 13 | 8 | 0
Cc1cc2ccccc2n1CCNC(=O)c1ccc(S(=O)(=O)N2CCOCC2)cc1 | 2 | -1 | 1 | 47* | 81 | 2
O=C(CSCc1ccc(Cl)cc1)N/N=C/c1ccc(OCC(=O)Nc2ccccc2)cc1 | -2 | 10* | -4 | -2 | -5 | -7
O=C(NCCNC(=O)c1cnccn1)c1ccc(Cl)cc1 | -1 | 0 | 13 | -5 | -1 | 0
Cc1ccc2c(C)c(C(=O)Nc3ccc(S(N)(=O)=O)cc3)oc2c1C | -10 | -1 | -22 | 8 | 3 | 0
COc1ccc(C2(c3ccc(OC)cc3)NC(=O)N(CC(=O)NC3CCCC3)C2=O)cc1 | 2 | 0 | -8 | 5 | -1 | -1
COc1ccc(-c2cn[nH]c2-c2ccc(OCc3ccc([N+](=O)[O-])cc3)cc2O)cc1 | 2 | 30* | 14 | -4 | -4 | 11
CCOC(=O)CNC(=O)c1sc(NC(=O)/C=C/c2ccccc2)nc1C | -4 | -1 | 10 | 8 | 1 | 0
Cc1ccc(O)c(NC(=S)NC(=O)c2ccc(-c3ccc(Cl)cc3)o2)c1 | -19 | 29* | -28 | 9 | 4 | 4
COc1ccc(C(=O)/C=C\c2ccc(NC(=O)c3cccs3)cc2)cc1 | 1 | 23* | -4 | -4 | -4 | 17
O=c1c2ccccc2nc2sc(Nc3ccc(F)cc3)nn12 | -4 | -4 | -2 | -1 | 5 | 1
CCOC(=O)c1c(NC(=O)C2CC2)sc(C)c1CC | -3 | 11* | -13 | 12 | -2 | 5
COc1ccc(/C=C2/SC(=S)N(CCCC(=O)Nc3cccc(O)c3)C2=O)cc1 | 4 | 12* | 13 | 12 | x | -1
CCC(c1ccccc1)c1nc(-c2cccnc2)no1 (stereo not drawn) | 0 | 12* | 0 | -11 | -1 | 0
COc1c(O)cc2c(c1O)[C@@H]1O[C@H](CO)[C@@H](O)[C@H](O)[C@H]1OC2=O | 2 | -1 | 7 | -1 | 1 | 1
